For 8 compounds, IC50, Emax and EC50 results are on record in ChEMBL document CHEMBL1138520, “Molecular and conformational determinants of pituitary adenylate cyclase-activating polypeptide (PACAP) for activation of the PAC1 receptor” (J Med Chem, 2009).

For experiment [1], the target named is T1, Pituitary adenylate cyclase-activating polypeptide type I receptor (Homo sapiens, UniProt P41586). In words: Displacement of [125I]Ac-PACAP27 from human recombinant PAC1 receptor expressed in CHO cells by gamma- counter. In kind it is cell-based.
Target sequence in this assay (P41586 whole entry): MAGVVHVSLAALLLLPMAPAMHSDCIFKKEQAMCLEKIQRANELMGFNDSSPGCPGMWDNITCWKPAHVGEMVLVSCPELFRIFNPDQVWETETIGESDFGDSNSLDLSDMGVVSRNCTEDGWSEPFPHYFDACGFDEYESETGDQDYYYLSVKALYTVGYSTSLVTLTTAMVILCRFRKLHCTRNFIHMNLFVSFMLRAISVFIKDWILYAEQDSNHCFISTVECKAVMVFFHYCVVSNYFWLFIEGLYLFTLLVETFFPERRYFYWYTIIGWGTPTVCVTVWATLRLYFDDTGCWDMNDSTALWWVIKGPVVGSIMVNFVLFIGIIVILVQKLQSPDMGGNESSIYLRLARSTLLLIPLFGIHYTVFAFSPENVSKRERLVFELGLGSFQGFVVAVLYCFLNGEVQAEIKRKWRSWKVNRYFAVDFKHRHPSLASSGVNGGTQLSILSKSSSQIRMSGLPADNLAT
Experiment [2] deals with T1, Pituitary adenylate cyclase-activating polypeptide type I receptor. Put plainly: Agonist activity at human recombinant PAC1 receptor expressed in CHO cells assessed as PACAP38-induced calcium mobilization by FLIPR assay relative to PACAP38. In kind it is functional, cell-based. In outline: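 CHO cells stably expressing recombinant human PAC1, plated 24 h before assay, loaded with fluo-4 AM for 60 min at 37 °C in the dark, then rinsed into HBSS for 15 min at 37 °C. Peptide was added 18 s into a 150 s read (ex 480/em 525 nm), at final concentrations of 1 × 10-12 to 1 × 10^-5 M. Response was normalised to 1 × 10^-5 M PACAP38 on each plate. EC50 and efficacy came from nonlinear regression; 4-10 independent assays in duplicate.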
Target sequence in this assay (P41586 21-468 limits assumed): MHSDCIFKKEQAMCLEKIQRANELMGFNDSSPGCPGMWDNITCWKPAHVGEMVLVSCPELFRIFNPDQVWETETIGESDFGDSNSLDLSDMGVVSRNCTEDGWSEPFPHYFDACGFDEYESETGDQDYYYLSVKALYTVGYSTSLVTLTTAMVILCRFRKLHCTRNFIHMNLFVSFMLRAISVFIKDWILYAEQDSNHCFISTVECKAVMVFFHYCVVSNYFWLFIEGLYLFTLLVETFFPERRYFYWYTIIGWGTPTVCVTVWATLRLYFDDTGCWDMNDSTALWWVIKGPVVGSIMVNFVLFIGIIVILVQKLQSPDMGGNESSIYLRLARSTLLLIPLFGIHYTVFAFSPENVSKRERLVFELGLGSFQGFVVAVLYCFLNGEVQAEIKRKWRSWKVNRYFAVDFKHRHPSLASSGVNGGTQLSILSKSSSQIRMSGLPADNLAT

Experiment [3] has the same target. In words: Agonist activity at human recombinant PAC1 receptor expressed in CHO cells assessed as PACAP38-induced calcium mobilization by FLIPR assay. In kind it is functional, cell-based. In outline: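 CHO cells stably expressing recombinant human PAC1, plated 24 h before assay, loaded with fluo-4 AM for 60 min at 37 °C in the dark, then rinsed into HBSS for 15 min at 37 °C. EC50 and efficacy came from nonlinear regression; 4-10 independent assays in duplicate.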
Target sequence in this assay (P41586 whole entry): as the sequence (P41586 whole entry) above

Where a SMILES comes first, the peptide text is derived from it. [ ]: non-standard residue; d: D form. Aib = CC(C)(N)C(=O)O

Take `CC[C@H](C)[C@H](NC(=O)CNC(=O)[C@H](CC(N)=O)NC(=O)[C@H](CO)NC(=O)[C@@H](N)Cc1cnc[nH]1)C(=O)N[C@@H](Cc1ccccc1)C(=O)N[C@H](C(=O)N[C@@H](CC(=O)O)C(=O)N[C@@H](CO)C(=O)N[C@@H](Cc1ccc(O)cc1)C(=O)N[C@@H](CO)C(=O)N[C@@H](CCCNC(=N)N)C(=O)N[C@@H](Cc1ccc(O)cc1)C(=O)N[C@@H](CCCNC(=N)N)C(=O)N[C@@H](CCCCN)C(=O)N[C@@H](CCC(N)=O)C(=O)N[C@@H](CCSC)C(=O)N[C@@H](C)C(=O)N[C@H](C(=O)N[C@@H](CCCCN)C(=O)N[C@@H](CCCCN)C(=O)N[C@@H](Cc1ccc(O)cc1)C(=O)N[C@@H](CC(C)C)C(=O)N[C@@H](C)C(=O)N[C@@H](C)C(=O)N[C@H](C(=O)N[C@@H](CC(C)C)C(=O)NCC(=O)N[C@@H](CCCCN)C(=O)N[C@@H](CCCNC(=N)N)C(=O)N[C@@H](Cc1ccc(O)cc1)C(=O)N[C@@H](CCCCN)C(=O)N[C@@H](CCC(N)=O)C(=O)N[C@@H](CCCNC(=N)N)C(=O)N[C@H](C(=O)N[C@@H](CCCCN)C(=O)N[C@@H](CC(N)=O)C(=O)N[C@@H](CCCCN)C(N)=O)C(C)C)C(C)C)C(C)C)[C@@H](C)O` (H-HSNGIFTDSYSRYRKQMAVKKYLAAVLGKRYKQRVKNK-NH2): the IC50 in experiment [1] stood at 9.2 nM. Besides, in experiment [2], the Emax amounted to 22.1%. Besides, in experiment [3], the EC50 is 52.2 nM.

In the case of `CC[C@H](C)[C@H](NC(=O)CNC(=O)[C@H](CC(=O)O)NC(=O)[C@H](CO)NC(=O)[C@@H](N)Cc1cnc[nH]1)C(=O)N1c2ccccc2CC1C(=O)N[C@H](C(=O)N[C@@H](CC(=O)O)C(=O)N[C@@H](CO)C(=O)N[C@@H](Cc1ccc(O)cc1)C(=O)N[C@@H](CO)C(=O)N[C@@H](CCCNC(=N)N)C(=O)N[C@@H](Cc1ccc(O)cc1)C(=O)N[C@@H](CCCNC(=N)N)C(=O)N[C@@H](CCCCN)C(=O)N[C@@H](CCC(N)=O)C(=O)N[C@@H](CCSC)C(=O)N[C@@H](C)C(=O)N[C@H](C(=O)N[C@@H](CCCCN)C(=O)N[C@@H](CCCCN)C(=O)N[C@@H](Cc1ccc(O)cc1)C(=O)N[C@@H](CC(C)C)C(=O)N[C@@H](C)C(=O)N[C@@H](C)C(=O)N[C@H](C(=O)N[C@@H](CC(C)C)C(N)=O)C(C)C)C(C)C)[C@@H](C)O` (stereo not given in full), the IC50 in experiment [1] was 1940 nM. Further, in experiment [2], the Emax came out at 72%. Also, the half-maximal effective concentration (EC50) in experiment [3] came out at 35 nM.

In the case of `CC[C@H](C)[C@H](NC(=O)C(C)(C)NC(=O)[C@H](CC(=O)O)NC(=O)[C@H](CO)NC(=O)[C@@H](N)Cc1cnc[nH]1)C(=O)N[C@@H](Cc1ccccc1)C(=O)N[C@H](C(=O)N[C@@H](CC(=O)O)C(=O)N[C@@H](CO)C(=O)N[C@@H](Cc1ccc(O)cc1)C(=O)N[C@@H](CO)C(=O)N[C@@H](CCCNC(=N)N)C(=O)N[C@@H](Cc1ccc(O)cc1)C(=O)N[C@@H](CCCNC(=N)N)C(=O)N[C@@H](CCCCN)C(=O)N[C@@H](CCC(N)=O)C(=O)N[C@@H](CCSC)C(=O)N[C@@H](C)C(=O)N[C@H](C(=O)N[C@@H](CCCCN)C(=O)N[C@@H](CCCCN)C(=O)N[C@@H](Cc1ccc(O)cc1)C(=O)N[C@@H](CC(C)C)C(=O)N[C@@H](C)C(=O)N[C@@H](C)C(=O)N[C@H](C(=O)N[C@@H](CC(C)C)C(=O)NCC(=O)N[C@@H](CCCCN)C(=O)N[C@@H](CCCNC(=N)N)C(=O)N[C@@H](Cc1ccc(O)cc1)C(=O)N[C@@H](CCCCN)C(=O)N[C@@H](CCC(N)=O)C(=O)N[C@@H](CCCNC(=N)N)C(=O)N[C@H](C(=O)N[C@@H](CCCCN)C(=O)N[C@@H](CC(N)=O)C(=O)N[C@@H](CCCCN)C(N)=O)C(C)C)C(C)C)C(C)C)[C@@H](C)O` (H-HSD[Aib]IFTDSYSRYRKQMAVKKYLAAVLGKRYKQRVKNK-NH2), the IC50 in experiment [1] was 9.2 nM. For the same compound, the maximal effect (Emax) in experiment [2] turned out to be 84%. Further, in experiment [3], the EC50 was 3.3 nM.

For the compound `CSCC[C@H](NC(=O)[C@H](CCC(N)=O)NC(=O)[C@H](CCCCN)NC(=O)[C@H](CCCNC(=N)N)NC(=O)[C@H](Cc1ccc(O)cc1)NC(=O)[C@H](CCCNC(=N)N)NC(=O)[C@H](CO)NC(=O)[C@H](Cc1ccc(O)cc1)NC(=O)[C@H](CO)NC(=O)[C@H](CC(=O)O)NC(=O)[C@@H](NC(=O)[C@H](Cc1ccccc1)NC(=O)[C@H](CC(C)C)N1CC[C@H](NC(=O)[C@H](CC(=O)O)NC(=O)[C@H](CO)NC(=O)[C@@H](N)Cc2cnc[nH]2)C1=O)[C@@H](C)O)C(=O)N[C@@H](C)C(=O)N[C@H](C(=O)N[C@@H](CCCCN)C(=O)N[C@@H](CCCCN)C(=O)N[C@@H](Cc1ccc(O)cc1)C(=O)N[C@@H](CC(C)C)C(=O)N[C@@H](C)C(=O)N[C@@H](C)C(=O)N[C@H](C(=O)N[C@@H](CC(C)C)C(=O)NCC(=O)N[C@@H](CCCCN)C(=O)N[C@@H](CCCNC(=N)N)C(=O)N[C@@H](Cc1ccc(O)cc1)C(=O)N[C@@H](CCCCN)C(=O)N[C@@H](CCC(N)=O)C(=O)N[C@@H](CCCNC(=N)N)C(=O)N[C@H](C(=O)N[C@@H](CCCCN)C(=O)N[C@@H](CC(N)=O)C(=O)N[C@@H](CCCCN)C(N)=O)C(C)C)C(C)C)C(C)C`, the IC50 in experiment [1] was found to be 775 nM. In addition, in experiment [2], the Emax came out at 38.2%. The EC50 in experiment [3] was 2480 nM.

On to `CC[C@H](C)[C@H](NC(=O)CNC(=O)[C@H](CC(=O)O)NC(=O)[C@H](CO)NC(=O)[C@H](N)Cc1cnc[nH]1)C(=O)N[C@@H](Cc1ccccc1)C(=O)N[C@H](C(=O)N[C@@H](CC(=O)O)C(=O)N[C@@H](CO)C(=O)N[C@@H](Cc1ccc(O)cc1)C(=O)N[C@@H](CO)C(=O)N[C@@H](CCCNC(=N)N)C(=O)N[C@@H](Cc1ccc(O)cc1)C(=O)N[C@@H](CCCNC(=N)N)C(=O)N[C@@H](CCCCN)C(=O)N[C@@H](CCC(N)=O)C(=O)N[C@@H](CCSC)C(=O)N[C@@H](C)C(=O)N[C@H](C(=O)N[C@@H](CCCCN)C(=O)N[C@@H](CCCCN)C(=O)N[C@@H](Cc1ccc(O)cc1)C(=O)N[C@@H](CC(C)C)C(=O)N[C@@H](C)C(=O)N[C@@H](C)C(=O)N[C@H](C(=O)N[C@@H](CC(C)C)C(=O)NCC(=O)N[C@@H](CCCCN)C(=O)N[C@@H](CCCNC(=N)N)C(=O)N[C@@H](Cc1ccc(O)cc1)C(=O)N[C@@H](CCCCN)C(=O)N[C@@H](CCC(N)=O)C(=O)N[C@@H](CCCNC(=N)N)C(=O)N[C@H](C(=O)N[C@@H](CCCCN)C(=O)N[C@@H](CC(N)=O)C(=O)N[C@@H](CCCCN)C(N)=O)C(C)C)C(C)C)C(C)C)[C@@H](C)O`, for which the Emax in experiment [2] was determined as 107%. Further, the EC50 in experiment [3] is 2.9 nM.

`CC[C@H](C)[C@H](NC(=O)CNC(=O)[C@H](CC(=O)O)NC(=O)[C@H](CO)N(C)C(=O)[C@@H](N)Cc1cnc[nH]1)C(=O)N[C@@H](Cc1ccccc1)C(=O)N[C@H](C(=O)N[C@@H](CC(=O)O)C(=O)N[C@@H](CO)C(=O)N[C@@H](Cc1ccc(O)cc1)C(=O)N[C@@H](CO)C(=O)N[C@@H](CCCNC(=N)N)C(=O)N[C@@H](Cc1ccc(O)cc1)C(=O)N[C@@H](CCCNC(=N)N)C(=O)N[C@@H](CCCCN)C(=O)N[C@@H](CCC(N)=O)C(=O)N[C@@H](CCSC)C(=O)N[C@@H](C)C(=O)N[C@H](C(=O)N[C@@H](CCCCN)C(=O)N[C@@H](CCCCN)C(=O)N[C@@H](Cc1ccc(O)cc1)C(=O)N[C@@H](CC(C)C)C(=O)N[C@@H](C)C(=O)N[C@@H](C)C(=O)N[C@H](C(=O)N[C@@H](CC(C)C)C(N)=O)C(C)C)C(C)C)[C@@H](C)O`: the Emax in experiment [2] turned out to be 93%. Besides, in experiment [3], the EC50 came out at 48.8 nM.

On to `CC[C@H](C)[C@H](NC(=O)CNC(=O)[C@H](CC(=O)O)NC(=O)[C@H](CO)NC(=O)[C@@H](N)Cc1cnc[nH]1)C(=O)N[C@@H](Cc1ccccc1)C(=O)N[C@@H](C(=O)N[C@@H](CC(=O)O)C(=O)N[C@@H](CO)C(=O)N[C@@H](Cc1ccc(O)cc1)C(=O)N[C@@H](CO)C(=O)N[C@@H](CCCNC(=N)N)C(=O)N[C@@H](Cc1ccc(O)cc1)C(=O)N[C@@H](CCCNC(=N)N)C(=O)N[C@@H](CCCCN)C(=O)N[C@@H](CCC(N)=O)C(=O)N[C@@H](CCSC)C(=O)N[C@@H](C)C(=O)N[C@H](C(=O)N[C@@H](CCCCN)C(=O)N[C@@H](CCCCN)C(=O)N[C@@H](Cc1ccc(O)cc1)C(=O)N[C@@H](CC(C)C)C(=O)N[C@@H](C)C(=O)N[C@@H](C)C(=O)N[C@H](C(=O)N[C@@H](CC(C)C)C(=O)NCC(=O)N[C@@H](CCCCN)C(=O)N[C@@H](CCCNC(=N)N)C(=O)N[C@@H](Cc1ccc(O)cc1)C(=O)N[C@@H](CCCCN)C(=O)N[C@@H](CCC(N)=O)C(=O)N[C@@H](CCCNC(=N)N)C(=O)N[C@H](C(=O)N[C@@H](CCCCN)C(=O)N[C@@H](CC(N)=O)C(=O)N[C@@H](CCCCN)C(N)=O)C(C)C)C(C)C)C(C)C)[C@H](C)O`, for which, in experiment [1], the IC50 was determined as 119 nM. Further, the EC50 in experiment [3] is 7.3 nM.

In the case of `CC[C@H](C)[C@H](NC(=O)CNC(=O)[C@H](CC(=O)O)NC(=O)[C@H](CO)NC(=O)[C@H](C)N)C(=O)N[C@@H](Cc1ccccc1)C(=O)N[C@H](C(=O)N[C@@H](CC(=O)O)C(=O)N[C@@H](CO)C(=O)N[C@@H](Cc1ccc(O)cc1)C(=O)N[C@@H](CO)C(=O)N[C@@H](CCCN=C(N)N)C(=O)N[C@@H](Cc1ccc(O)cc1)C(=O)N[C@@H](CCCN=C(N)N)C(=O)N[C@@H](CCCCN)C(=O)N[C@@H](CCC(N)=O)C(=O)N[C@@H](CCSC)C(=O)N[C@@H](C)C(=O)N[C@H](C(=O)N[C@@H](CCCCN)C(=O)N[C@@H](CCCCN)C(=O)N[C@@H](Cc1ccc(O)cc1)C(=O)N[C@@H](CC(C)C)C(=O)N[C@@H](C)C(=O)N[C@@H](C)C(=O)N[C@H](C(=O)N[C@@H](CC(C)C)C(=O)NCC(=O)N[C@@H](CCCCN)C(=O)N[C@@H](CCCN=C(N)N)C(=O)N[C@@H](Cc1ccc(O)cc1)C(=O)N[C@@H](CCCCN)C(=O)N[C@@H](CCC(N)=O)C(=O)N[C@@H](CCCN=C(N)N)C(=O)N[C@H](C(=O)N[C@@H](CCCCN)C(=O)N[C@@H](CC(N)=O)C(=O)N[C@@H](CCCCN)C(N)=O)C(C)C)C(C)C)C(C)C)[C@@H](C)O` (H-ASDGIFTDSYSRYRKQMAVKKYLAAVLGKRYKQRVKNK-NH2), in experiment [1], the IC50 stood at 49.3 nM. In addition, the EC50 in experiment [3] was determined as 11 nM.

What is called IC50 is the concentration that gives 50% inhibition. As a reminder, the Emax is the size of the effect at its maximum, as opposed to the concentration needed. Broadly, the EC50 is the concentration that produces a half-maximal response.
